Results taken from ChEMBL document CHEMBL5705890, “Antitumor activity of an allosteric inhibitor of centromere-associated protein-E” (Proc Natl Acad Sci U S A, 2010).

Legend:
[1] = target: Centromere-associated protein E (Homo sapiens, UniProt Q02224, I182L/K184T/T183A); test: Binding affinity to human CENP-E I182L/T183A/K184T mutant assessed as inhibition constant
[2] = target: Centromere-associated protein E (Homo sapiens, UniProt Q02224, I182L); test: Binding affinity to human CENP-E I182L mutant assessed as inhibition constant
A549 = test: Anticancer activity against human A549 cells assessed as cell growth inhibition measured after 72 hrs by DAPI staining based analysis; type: functional
In short: (§1)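 Cells were seeded and, after 24 h, DNA content was read as T0. Cells were then exposed to varying drug concentrations for a further 72 h (T72). Fixed cells were DAPI-stained and DNA content measured by automated imaging. T72 values were normalized to T0. GI50 is the concentration giving 50% growth inhibition between T0 and Ymax, obtained by curve fitting.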

AN3-CA = test: Anticancer activity against human AN3-CA cells assessed as cell growth inhibition measured after 72 hrs by DAPI staining based analysis; type: functional; in short: as §1
BHT-101 = test: Anticancer activity against human BHT-101 cells assessed as cell growth inhibition measured after 72 hrs by DAPI staining based analysis; type: functional
In short: (§2)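 Cells were seeded, and DNA content at 24 h after seeding (T0) was read by imaging of fixed, DAPI-stained cells. Cells were then exposed to a range of drug concentrations for a further 72 h (T72) and DNA content was read again. T72 values were normalized to T0, and GI50 was taken from curve fits as the concentration giving 50% growth inhibition relative to T0 and Ymax.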

C3A = test: Anticancer activity against human C3A cells assessed as cell growth inhibition measured after 72 hrs by DAPI staining based analysis; type: functional; in short: as §2
DoTc2-4510 = test: Anticancer activity against human DoTc2-4510 cells assessed as cell growth inhibition measured after 72 hrs by DAPI staining based analysis; type: functional
In short: (§3)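 Cells seeded, DAPI-stained DNA content of fixed cells read by imaging 24 h after seeding (T0), and again after a further 72 h exposure to a range of drug concentrations (T72). T72 values were normalized to T0. Curve fits gave the concentration producing 50% growth inhibition relative to T0 and Ymax (GI50).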

HCC1143 = test: Anticancer activity against human HCC1143 cells assessed as cell growth inhibition measured after 72 hrs by DAPI staining based analysis; type: functional; in short: as §3
J82 = test: Anticancer activity against human J82 cells assessed as cell growth inhibition measured after 72 hrs by DAPI staining based analysis; type: functional
K562 = test: Anticancer activity against human K562 cells assessed as cell growth inhibition measured after 72 hrs by DAPI staining based analysis; type: functional
MCF7 = test: Anticancer activity against human MCF7 cells assessed as cell growth inhibition measured after 72 hrs by DAPI staining based analysis; type: functional
MES-SA = test: Anticancer activity against human MES-SA cells assessed as cell growth inhibition measured after 72 hrs by DAPI staining based analysis; type: functional
OVCAR-3 = test: Anticancer activity against human OVCAR-3 cells assessed as cell growth inhibition measured after 72 hrs by DAPI staining based analysis; type: functional
OVCAR-5 = test: Anticancer activity against human OVCAR-5 cells assessed as cell growth inhibition measured after 72 hrs by DAPI staining based analysis; type: functional
RPMI-2650 = test: Anticancer activity against human RPMI-2650 cells assessed as cell growth inhibition measured after 72 hrs by DAPI staining based analysis; type: functional
SCC-9 = test: Anticancer activity against human SCC-9 cells assessed as cell growth inhibition measured after 72 hrs by DAPI staining based analysis; type: functional
[3] = Anticancer activity against human SW579 cells assessed as cell growth inhibition measured after 72 hrs by DAPI staining based analysis; type: functional
SW-620 = test: Anticancer activity against human SW620 cells assessed as cell growth inhibition measured after 72 hrs by DAPI staining based analysis; type: functional
SW780 = test: Anticancer activity against human SW780 cells assessed as cell growth inhibition measured after 72 hrs by DAPI staining based analysis; type: functional
SW837 = test: Anticancer activity against human SW837 cells assessed as cell growth inhibition measured after 72 hrs by DAPI staining based analysis; type: functional
SW 962 = test: Anticancer activity against human SW 962 cells assessed as cell growth inhibition measured after 72 hrs by DAPI staining based analysis; type: functional
UACC-62 = test: Anticancer activity against human UACC-62 cells assessed as cell growth inhibition measured after 72 hrs by DAPI staining based analysis; type: functional
647-V = test: Anticancer activity against human 647-V cells assessed as cell doubling measured for 72 hrs by DAPI staining based analysis; type: functional
A498 = test: Anticancer activity against human A498 cells assessed as cell doubling measured for 72 hrs by DAPI staining based analysis; type: functional
[4] = Anticancer activity against human CML-T1 cells assessed as cell doubling measured for 72 hrs by DAPI staining based analysis; type: functional
COLO 205 = test: Anticancer activity against human COLO 205 cells assessed as cell doubling measured for 72 hrs by DAPI staining based analysis; type: functional
[5] = Anticancer activity against human COLO-704 cells assessed as cell doubling measured for 72 hrs by DAPI staining based analysis; type: functional
HCC 2998 = test: Anticancer activity against human HCC 2998 cells assessed as cell doubling measured for 72 hrs by DAPI staining based analysis; type: functional
MDA-MB-468 = test: Anticancer activity against human MDA-MB-468 cells assessed as cell doubling measured for 72 hrs by DAPI staining based analysis; type: functional
NCI-H2122 = test: Anticancer activity against human NCI-H2122 cells assessed as cell doubling measured for 72 hrs by DAPI staining based analysis; type: functional
NCI-H596 = test: Anticancer activity against human NCI-H596 cells assessed as cell doubling measured for 72 hrs by DAPI staining based analysis; type: functional
NCI-H82 = test: Anticancer activity against human NCI-H82 cells assessed as cell doubling measured for 72 hrs by DAPI staining based analysis; type: functional
OVCAR-4 = test: Anticancer activity against human OVCAR-4 cells assessed as cell doubling measured for 72 hrs by DAPI staining based analysis; type: functional
OVCAR-8 = test: Anticancer activity against human OVCAR-8 cells assessed as cell doubling measured for 72 hrs by DAPI staining based analysis; type: functional
Y79 = test: Anticancer activity against human Y79 cells assessed as cell doubling measured for 72 hrs by DAPI staining based analysis; type: functional
NCI-H460 = test: Antitumor activity against human NCI-H460 cells in xenograft model assessed as difference between median time to endpoint time of treated versus control group at 62.5 mg/kg; type: functional
NCI-H1299 = test: Antitumor activity against human NCI-H1299 cells in xenograft model assessed as difference between median time to endpoint time of treated versus control group at 62.5 mg/kg; type: functional
[6] = Antitumor activity against human MV-522 cells in xenograft model assessed as tumor growth delay at 125 mg/kg relative to control; type: functional
[7] = Toxicity in mouse xenografted with human COLO 205 cells at 500 mg/kg, ip administered three doses daily on 2 consecutive weeks; type: organism-based; conditions: in vivo, 336 h, time 2 weeks

Sequence of Centromere-associated protein E (Homo sapiens, UniProt Q02224, I182L) (Q02224 whole entry I182L): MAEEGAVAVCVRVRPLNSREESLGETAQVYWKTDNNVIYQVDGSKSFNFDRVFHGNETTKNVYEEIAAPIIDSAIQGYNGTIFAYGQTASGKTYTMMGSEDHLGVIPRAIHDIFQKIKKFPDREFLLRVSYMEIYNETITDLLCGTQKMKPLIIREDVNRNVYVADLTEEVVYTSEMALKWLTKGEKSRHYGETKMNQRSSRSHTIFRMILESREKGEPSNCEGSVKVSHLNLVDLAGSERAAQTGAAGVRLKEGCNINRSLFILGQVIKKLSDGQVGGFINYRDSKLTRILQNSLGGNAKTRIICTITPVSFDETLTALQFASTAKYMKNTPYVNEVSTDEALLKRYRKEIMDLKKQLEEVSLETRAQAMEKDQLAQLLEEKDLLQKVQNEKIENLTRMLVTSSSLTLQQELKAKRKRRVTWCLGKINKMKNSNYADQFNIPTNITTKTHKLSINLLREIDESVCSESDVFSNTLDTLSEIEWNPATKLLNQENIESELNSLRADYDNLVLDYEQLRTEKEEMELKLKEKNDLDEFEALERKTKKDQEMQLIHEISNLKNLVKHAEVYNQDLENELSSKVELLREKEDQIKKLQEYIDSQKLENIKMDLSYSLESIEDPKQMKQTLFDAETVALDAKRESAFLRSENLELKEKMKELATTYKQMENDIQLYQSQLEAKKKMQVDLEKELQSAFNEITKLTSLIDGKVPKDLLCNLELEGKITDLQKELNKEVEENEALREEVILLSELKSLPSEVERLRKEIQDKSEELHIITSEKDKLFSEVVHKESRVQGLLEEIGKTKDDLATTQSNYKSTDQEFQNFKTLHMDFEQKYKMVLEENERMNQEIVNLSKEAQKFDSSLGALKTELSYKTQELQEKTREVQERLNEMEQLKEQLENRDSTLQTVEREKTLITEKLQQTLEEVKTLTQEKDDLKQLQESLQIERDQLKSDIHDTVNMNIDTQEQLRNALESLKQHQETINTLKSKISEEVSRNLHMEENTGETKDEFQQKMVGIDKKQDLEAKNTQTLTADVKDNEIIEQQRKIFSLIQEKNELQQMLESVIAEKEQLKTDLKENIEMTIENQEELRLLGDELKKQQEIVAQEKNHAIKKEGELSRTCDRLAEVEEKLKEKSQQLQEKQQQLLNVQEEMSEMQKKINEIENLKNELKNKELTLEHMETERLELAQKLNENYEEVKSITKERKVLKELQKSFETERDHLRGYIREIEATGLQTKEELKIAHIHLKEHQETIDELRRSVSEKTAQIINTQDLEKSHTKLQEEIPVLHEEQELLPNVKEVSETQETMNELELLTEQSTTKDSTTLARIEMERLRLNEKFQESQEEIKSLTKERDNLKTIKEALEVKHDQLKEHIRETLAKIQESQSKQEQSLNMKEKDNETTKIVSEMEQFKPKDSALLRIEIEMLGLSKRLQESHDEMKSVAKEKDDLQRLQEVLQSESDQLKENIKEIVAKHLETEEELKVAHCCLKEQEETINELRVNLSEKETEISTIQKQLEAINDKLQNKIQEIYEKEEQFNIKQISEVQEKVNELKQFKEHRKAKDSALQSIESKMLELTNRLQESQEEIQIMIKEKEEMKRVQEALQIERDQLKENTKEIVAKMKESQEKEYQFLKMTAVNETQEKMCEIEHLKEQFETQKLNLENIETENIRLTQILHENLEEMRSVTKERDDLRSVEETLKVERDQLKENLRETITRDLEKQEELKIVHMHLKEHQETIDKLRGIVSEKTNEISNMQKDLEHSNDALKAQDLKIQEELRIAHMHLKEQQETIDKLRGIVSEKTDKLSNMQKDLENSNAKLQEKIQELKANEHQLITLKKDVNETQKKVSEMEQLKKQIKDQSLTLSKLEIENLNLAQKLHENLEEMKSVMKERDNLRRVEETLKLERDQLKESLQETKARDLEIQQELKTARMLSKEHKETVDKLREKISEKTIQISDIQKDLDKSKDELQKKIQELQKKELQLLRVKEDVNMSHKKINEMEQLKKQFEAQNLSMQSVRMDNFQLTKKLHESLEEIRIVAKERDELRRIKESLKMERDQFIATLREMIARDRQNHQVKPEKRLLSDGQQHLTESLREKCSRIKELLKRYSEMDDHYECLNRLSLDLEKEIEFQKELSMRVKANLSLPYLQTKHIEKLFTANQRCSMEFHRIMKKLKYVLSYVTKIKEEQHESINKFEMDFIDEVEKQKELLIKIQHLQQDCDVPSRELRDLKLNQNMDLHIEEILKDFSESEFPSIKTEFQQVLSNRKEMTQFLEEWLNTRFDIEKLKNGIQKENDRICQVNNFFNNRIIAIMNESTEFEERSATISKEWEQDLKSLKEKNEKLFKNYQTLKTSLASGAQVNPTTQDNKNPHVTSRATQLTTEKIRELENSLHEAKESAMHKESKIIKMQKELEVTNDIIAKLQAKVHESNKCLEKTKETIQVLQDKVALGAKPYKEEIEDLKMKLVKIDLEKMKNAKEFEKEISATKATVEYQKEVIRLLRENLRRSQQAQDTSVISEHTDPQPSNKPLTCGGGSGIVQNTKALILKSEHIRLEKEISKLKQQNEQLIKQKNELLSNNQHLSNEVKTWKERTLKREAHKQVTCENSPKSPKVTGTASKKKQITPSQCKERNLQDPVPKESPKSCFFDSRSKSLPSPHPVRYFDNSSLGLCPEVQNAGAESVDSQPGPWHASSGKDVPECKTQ
Sequence of Centromere-associated protein E (Homo sapiens, UniProt Q02224, I182L/K184T/T183A) (Q02224 whole entry I182L/T183A/K184T): as the sequence (Q02224 whole entry I182L) above, with T183A, K184T counted along it

Molecule CC(C)Oc1ccc(C(=O)N[C@H](CNC(=O)CN(C)C)Cc2ccc(-c3cn4cccc([C@H](C)O)c4n3)cc2)cc1Cl [GSK-923295A] has a Ki [1] of 64 nM, a Ki [2] of 14 nM and a GI50 (A549) of 21 nM. It also gave a GI50 (AN3-CA) of 23 nM, a GI50 (BHT-101) of 100 nM and a GI50 (C3A) of 54 nM. For the same molecule, the GI50 (DoTc2-4510) was 33 nM, the GI50 (HCC1143) was 27 nM and the GI50 (J82) was 114 nM. The GI50 (K562) was 25 nM, the GI50 (MCF7) was 29 nM and the GI50 (MES-SA) was 65 nM. It also gave a GI50 (OVCAR-3) of 42 nM, a GI50 (OVCAR-5) of 34 nM and a GI50 (RPMI-2650) of 36 nM. It also gave a GI50 (SCC-9) of 24 nM, a GI50 [3] of 26 nM and a GI50 (SW-620) of 47 nM. The GI50 (SW780) was 30 nM, the GI50 (SW837) was 33 nM and the GI50 (SW 962) was 21 nM. The GI50 (UACC-62) was 25 nM, the Activity (647-V) was 2.72 and the Activity (A498) was 1.11. It also gave an Activity [4] of 2.88, an Activity (COLO 205) of 3.3 and an Activity [5] of 2.48. For the same molecule, the Activity (HCC 2998) was 2.76, the Activity (MDA-MB-468) was 2.05 and the Activity (NCI-H2122) was 2.82. It also gave an Activity (NCI-H596) of 1.31, an Activity (NCI-H82) of 2 and an Activity (OVCAR-4) of 2.94. It also gave an Activity (OVCAR-8) of 3.26, an Activity (Y79) of 4.11 and a Time (NCI-H460) of 15.4 days. The Time (NCI-H1299) was 3.3 days, the Activity [6] was 104% and the Activity [7] was “Non-Toxic”.
